{"data": "Measured values from different studies", "medium": "plasma", "note": "Lines come from different studies, so protocols differ."}
{"Compound": "COc1ccc([C@@H]2CN(C(=O)[C@@H](O)CO)C[C@@]2(C)[C@@H](C)O)cc1OC1CN(c2ccc(C)cn2)C1", "host": "human", "route": "oral", "dose": "1.5 mg", "notes": "single dose, healthy volunteers", "AUC(0-t)": "467 ng·h/mL"}
{"Compound": "Cc1nc(NC(=O)N2CCC[C@H]2C(N)=O)sc1-c1ccnc(C(C)(C)C(F)(F)F)c1", "host": "human", "route": "oral", "dose": "180 mg", "notes": "patients", "AUC(0-t)": "15500 ng·h/mL"}
{"Compound": "CC(C)n1cc(C#N)c2cc(-n3cc(C(=O)O)cn3)ccc21", "host": "human", "route": "oral", "dose": "100 mg", "notes": "single dose, fasted, healthy volunteers", "AUC(0-t)": "19400 ng·h/mL"}
{"Compound": "CO[C@@H]1[C@H](OC(=O)N2CC(CCN3CCOCC3)C2)CC[C@]2(CO2)[C@H]1[C@@]1(C)O[C@@H]1CC=C(C)C", "host": "human", "route": "subcutaneous", "dose": "3.6 mg", "notes": "single dose, healthy volunteers", "AUC(0-t)": "10.4 ng·h/mL"}
{"Compound": "COCCOc1cnc2ccn([C@H](C)c3nnc4c(F)cc(-c5cnn(C)c5)cn34)c(=O)c2c1", "host": "human", "route": "oral", "dose": "100 mg", "notes": "multiple doses, once daily, patients", "AUC(0-t)": "17300 ng·h/mL"}
{"Compound": "CC(C)(O)c1ccccc1-c1ccc2[nH]c(/C=C/c3ccc(C(F)(F)F)cc3)nc2c1", "host": "male human", "route": "oral", "dose": "120 mg", "notes": "single dose, fasted", "AUC(0-t)": "2820 ng·h/mL"}
{"Compound": "C[C@@]1(c2cc(NC(=O)c3ccc(C#N)cn3)ccc2F)C=CSC(N)=N1", "host": "human", "route": "oral", "dose": "90 mg", "notes": "single dose", "AUC(0-t)": "8800 ng·h/mL"}
{"Compound": "CO[C@H]1CC[C@H](N2C(=O)CNc3ncc(-c4ccc(C(C)(C)O)nc4)nc32)CC1", "host": "human", "route": "oral", "dose": "45 mg", "notes": "multiple doses, patients", "AUC(0-t)": "2080 ng·h/mL"}
{"Compound": "COc1cc(N2CCC(N3CCN(C)CC3)CC2)ccc1Nc1ncnc(Nc2ccccc2S(=O)(=O)C(C)C)n1", "host": "human", "route": "oral", "dose": "75 mg", "notes": "multiple doses, patients", "AUC(0-t)": "3810 ng·h/mL"}
{"Compound": "CCNCCCNC/C=C\\CNCCCNCC", "host": "human", "route": "intravenous", "dose": "200 mg", "notes": "patients, infusion", "AUC(0-t)": "1330 ng·h/mL"}
{"Compound": "CCCCC1=NC2(CCCC2)C(=O)N1Cc1ccc(-c2ccccc2S(=O)(=O)Nc2noc(C)c2C)c(COCC)c1", "host": "human", "route": "oral", "dose": "800 mg", "notes": "single dose, fasted, healthy volunteers", "AUC(0-t)": "138000 ng·h/mL"}
{"Compound": "FC(F)(F)c1ccc(CNc2ccc(Cc3c[nH]c4ncc(Cl)cc34)cn2)cn1", "host": "human", "route": "oral", "dose": "600 mg", "notes": "multiple doses, patients", "AUC(0-t)": "13300 ng·h/mL"}
